Source: ChEMBL document CHEMBL1828538, “Synthesis and pharmacological evaluation of indole-based sigma receptor ligands” (Eur J Med Chem, 2011)
The source made the active and inactive calls. The calls are words filed in the database; no cut-off is given here.

Experiments:
[1] = biological target: Cannabinoid receptor 2 (Homo sapiens) (UniProt P34972); experiment: Displacement of radioligand from cannabinoid CB2 receptor assessed as 50% receptor inhibition at 10^-5 M
How it was run: (§1)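 Part of a contracted (NovaScreen) panel of 64 radioligand/enzyme assays, with the test compound run at 10⁻⁵ M and 10⁻⁷ M. Each assay was scored by whether radioligand displacement exceeded 50% at each concentration.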

[2] = Displacement of radioligand from dopamine D4.2 receptor assessed as 50% receptor inhibition at 10^-5 M; how it was run: as §1
[3] = biological target: T1, Glycine receptor subunit alpha-1 (Homo sapiens) (UniProt P23415); experiment: Displacement of radioligand from strychnine sensitive glycine receptor assessed as 50% receptor inhibition at 10^-5 M; how it was run: as §1
T1 sequence (whole entry): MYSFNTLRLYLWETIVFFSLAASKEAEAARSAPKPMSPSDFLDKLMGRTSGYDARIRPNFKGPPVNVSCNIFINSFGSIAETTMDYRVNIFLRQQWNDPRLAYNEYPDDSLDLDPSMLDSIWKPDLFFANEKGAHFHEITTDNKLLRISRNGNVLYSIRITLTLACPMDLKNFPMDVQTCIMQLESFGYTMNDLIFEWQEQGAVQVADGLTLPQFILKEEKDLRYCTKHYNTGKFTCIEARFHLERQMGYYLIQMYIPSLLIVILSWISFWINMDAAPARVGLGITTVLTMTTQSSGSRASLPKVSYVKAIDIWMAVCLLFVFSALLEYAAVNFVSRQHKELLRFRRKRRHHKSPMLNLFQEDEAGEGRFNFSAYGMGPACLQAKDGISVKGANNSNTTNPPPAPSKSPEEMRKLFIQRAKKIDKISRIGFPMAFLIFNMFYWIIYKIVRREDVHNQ

[4] = biological target: T2, Muscarinic acetylcholine receptor M2 (Homo sapiens) (UniProt P08172); experiment: Displacement of radioligand from muscarinic M2 receptor assessed as 50% receptor inhibition at 10^-5 M; how it was run: as §1
T2 sequence (whole entry): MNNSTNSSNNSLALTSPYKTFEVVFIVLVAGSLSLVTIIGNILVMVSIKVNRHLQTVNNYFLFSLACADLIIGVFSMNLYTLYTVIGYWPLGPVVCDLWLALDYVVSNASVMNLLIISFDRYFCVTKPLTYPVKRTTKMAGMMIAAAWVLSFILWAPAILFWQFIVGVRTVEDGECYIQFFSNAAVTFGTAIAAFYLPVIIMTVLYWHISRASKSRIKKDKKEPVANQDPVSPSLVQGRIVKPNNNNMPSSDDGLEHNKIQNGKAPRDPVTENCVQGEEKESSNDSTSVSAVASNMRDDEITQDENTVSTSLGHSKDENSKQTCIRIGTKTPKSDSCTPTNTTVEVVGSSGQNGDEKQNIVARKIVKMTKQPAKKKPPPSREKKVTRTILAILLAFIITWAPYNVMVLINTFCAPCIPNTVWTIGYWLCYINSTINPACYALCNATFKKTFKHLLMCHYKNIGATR

[5] = biological target: Sodium-dependent dopamine transporter (Homo sapiens, UniProt Q01959); experiment: Displacement of [125I]RTI-55 from human DAT expressed in HEK293 cells; assay type: cell-based
How it was run: (§2)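 Nonspecific binding was defined with 5 μM mazindol. Ki was determined under standard conditions and reported as mean ± SEM of replicate assays. A value >10000 nM means less than 30% radioligand displacement at that concentration.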

[6] = biological target: Sodium-dependent serotonin transporter (Homo sapiens, UniProt P31645); experiment: Displacement of [125I]RTI-55 from human SERT expressed in HEK293 cells; assay type: cell-based
[7] = biological target: Sodium-dependent noradrenaline transporter (Homo sapiens, UniProt P23975); experiment: Displacement of [125I]RTI-55 from human NET expressed in HEK293 cells; assay type: cell-based; how it was run: as §2
[8] = biological target: D(1A) dopamine receptor (Homo sapiens, UniProt P21728); experiment: Displacement of [3H]SCH-23390 from human D1 receptor in cell-based assay
How it was run: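 LhD1 cells were labelled with 0.18 nM [3H]SCH-23390, with 1 μM SCH-23390 for nonspecific binding. Ki was from standard assay conditions, as mean ± SEM of replicates. A value >10000 nM denotes under 30% displacement at that concentration.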

[9] = biological target: D(3) dopamine receptor (Homo sapiens, UniProt P35462); experiment: Displacement of [3H]YM-09151-2 from human D3 receptor expressed in CHO cells; assay type: cell-based
How it was run: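 CHOp-D2 or CHOp-D3 cells were labelled with 0.2–0.5 nM [3H]YM-09151-2, and nonspecific binding was set with 1 μM chlorpromazine. Ki was from standard competition conditions, as mean ± SEM of replicate assays.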

[10] = biological target: 5-hydroxytryptamine receptor 2A (Homo sapiens, UniProt P28223); experiment: Displacement of […] from human 5HT2A receptor expressed in HEK cells; assay type: cell-based, HEK293
[11] = Displacement of radioligand from adrenergic alpha1 receptor assessed as 50% receptor inhibition at 10^-7 M; how it was run: as §1
[12] = Displacement of radioligand from adrenergic alpha2 receptor assessed as 50% receptor inhibition at 10^-7 M; how it was run: as §1
[13] = Displacement of radioligand from dopamine D4.2 receptor assessed as 50% receptor inhibition at 10^-7 M; how it was run: as §1
[14] = Displacement of radioligand from muscarinic receptor assessed as 50% receptor inhibition at 10^-7 M; how it was run: as §1
[15] = Displacement of radioligand from BZT-sensitive L-type calcium channel assessed as 50% receptor inhibition at 10^-7 M; how it was run: as §1
[16] = biological target: T3, Substance-K receptor (Homo sapiens) (UniProt P21452); experiment: Displacement of radioligand from neurokinin NK2 receptor assessed as 50% receptor inhibition at 10^-7 M; how it was run: as §1
T3 sequence (whole entry): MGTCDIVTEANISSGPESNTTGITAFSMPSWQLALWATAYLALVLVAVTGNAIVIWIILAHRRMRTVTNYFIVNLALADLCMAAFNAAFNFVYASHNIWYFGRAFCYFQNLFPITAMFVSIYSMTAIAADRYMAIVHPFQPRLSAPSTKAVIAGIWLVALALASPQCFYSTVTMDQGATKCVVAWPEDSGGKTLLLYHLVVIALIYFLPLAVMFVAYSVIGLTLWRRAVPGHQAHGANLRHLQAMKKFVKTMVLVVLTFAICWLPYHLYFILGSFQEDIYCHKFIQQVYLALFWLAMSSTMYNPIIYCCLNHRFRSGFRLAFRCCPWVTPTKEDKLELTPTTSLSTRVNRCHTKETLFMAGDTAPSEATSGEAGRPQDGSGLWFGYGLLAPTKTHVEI

Sequence of 5-hydroxytryptamine receptor 2A (P28223 whole entry): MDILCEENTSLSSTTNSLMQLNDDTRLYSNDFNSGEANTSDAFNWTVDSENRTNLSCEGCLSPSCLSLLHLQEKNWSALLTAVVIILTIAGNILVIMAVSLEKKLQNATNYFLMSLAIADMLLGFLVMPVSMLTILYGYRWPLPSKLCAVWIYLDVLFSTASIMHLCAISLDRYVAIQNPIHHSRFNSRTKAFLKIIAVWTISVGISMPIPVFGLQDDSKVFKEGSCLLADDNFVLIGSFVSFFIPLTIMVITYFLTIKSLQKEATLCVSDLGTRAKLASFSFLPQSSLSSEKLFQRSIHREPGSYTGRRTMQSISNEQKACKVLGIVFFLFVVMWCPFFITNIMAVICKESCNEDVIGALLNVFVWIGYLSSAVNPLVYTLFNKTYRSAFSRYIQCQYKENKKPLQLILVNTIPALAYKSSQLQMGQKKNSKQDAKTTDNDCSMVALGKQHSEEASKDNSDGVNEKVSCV
Sequence of Sodium-dependent noradrenaline transporter (P23975 whole entry): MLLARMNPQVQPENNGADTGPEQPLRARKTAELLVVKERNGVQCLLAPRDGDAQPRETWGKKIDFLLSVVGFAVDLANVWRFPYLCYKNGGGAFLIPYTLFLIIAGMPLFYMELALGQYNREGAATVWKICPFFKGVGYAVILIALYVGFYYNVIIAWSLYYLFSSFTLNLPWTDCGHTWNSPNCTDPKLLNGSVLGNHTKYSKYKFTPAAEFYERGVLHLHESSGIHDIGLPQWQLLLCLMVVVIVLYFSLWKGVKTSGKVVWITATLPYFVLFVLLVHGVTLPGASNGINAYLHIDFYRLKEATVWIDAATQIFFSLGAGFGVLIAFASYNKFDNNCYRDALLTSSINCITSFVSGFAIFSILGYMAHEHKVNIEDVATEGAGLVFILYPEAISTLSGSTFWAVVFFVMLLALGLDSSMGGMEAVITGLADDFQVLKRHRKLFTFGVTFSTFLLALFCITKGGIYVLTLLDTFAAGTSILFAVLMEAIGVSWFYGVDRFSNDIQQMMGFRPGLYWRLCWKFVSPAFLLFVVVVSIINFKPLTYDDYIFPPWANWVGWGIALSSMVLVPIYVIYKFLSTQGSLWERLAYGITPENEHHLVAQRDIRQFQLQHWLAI
Sequence of D(1A) dopamine receptor (P21728 whole entry): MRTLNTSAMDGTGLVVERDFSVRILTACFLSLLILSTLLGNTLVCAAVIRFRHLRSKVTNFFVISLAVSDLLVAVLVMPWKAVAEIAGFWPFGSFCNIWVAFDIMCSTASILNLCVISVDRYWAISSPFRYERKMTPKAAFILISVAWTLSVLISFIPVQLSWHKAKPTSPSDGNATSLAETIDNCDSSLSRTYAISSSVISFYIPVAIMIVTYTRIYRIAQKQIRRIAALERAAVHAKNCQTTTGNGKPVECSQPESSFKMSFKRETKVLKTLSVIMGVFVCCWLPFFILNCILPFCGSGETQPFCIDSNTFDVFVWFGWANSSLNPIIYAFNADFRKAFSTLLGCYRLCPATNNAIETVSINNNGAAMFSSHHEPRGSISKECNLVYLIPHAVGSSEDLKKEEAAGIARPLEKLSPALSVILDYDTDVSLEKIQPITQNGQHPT
Sequence of Sodium-dependent serotonin transporter (P31645 whole entry): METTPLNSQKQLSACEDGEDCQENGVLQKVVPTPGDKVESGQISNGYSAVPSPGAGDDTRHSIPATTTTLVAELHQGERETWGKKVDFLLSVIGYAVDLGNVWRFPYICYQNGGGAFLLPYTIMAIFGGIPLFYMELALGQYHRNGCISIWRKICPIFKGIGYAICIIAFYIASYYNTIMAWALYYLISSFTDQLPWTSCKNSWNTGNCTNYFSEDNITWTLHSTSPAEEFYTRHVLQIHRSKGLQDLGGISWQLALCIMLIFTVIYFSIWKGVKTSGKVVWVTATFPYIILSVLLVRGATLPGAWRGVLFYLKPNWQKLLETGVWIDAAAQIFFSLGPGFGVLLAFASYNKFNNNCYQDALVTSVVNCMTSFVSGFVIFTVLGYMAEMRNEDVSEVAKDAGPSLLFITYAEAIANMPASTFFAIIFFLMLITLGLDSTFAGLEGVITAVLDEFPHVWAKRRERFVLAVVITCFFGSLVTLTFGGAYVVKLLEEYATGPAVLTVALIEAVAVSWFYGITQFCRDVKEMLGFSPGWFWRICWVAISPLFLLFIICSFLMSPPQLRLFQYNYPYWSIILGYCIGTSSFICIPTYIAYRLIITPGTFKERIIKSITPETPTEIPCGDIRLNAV
Sequence of Cannabinoid receptor 2 (Homo sapiens) (P34972 whole entry): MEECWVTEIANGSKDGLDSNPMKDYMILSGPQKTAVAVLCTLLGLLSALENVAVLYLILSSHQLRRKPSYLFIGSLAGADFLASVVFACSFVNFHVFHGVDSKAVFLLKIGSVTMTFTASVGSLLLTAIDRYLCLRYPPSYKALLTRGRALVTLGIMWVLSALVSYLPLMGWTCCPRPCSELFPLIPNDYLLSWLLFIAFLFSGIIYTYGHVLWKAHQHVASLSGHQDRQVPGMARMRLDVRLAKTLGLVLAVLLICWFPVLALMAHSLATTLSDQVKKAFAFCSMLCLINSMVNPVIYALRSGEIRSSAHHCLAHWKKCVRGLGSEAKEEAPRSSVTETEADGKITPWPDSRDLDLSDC
Sequence of D(3) dopamine receptor (P35462 whole entry): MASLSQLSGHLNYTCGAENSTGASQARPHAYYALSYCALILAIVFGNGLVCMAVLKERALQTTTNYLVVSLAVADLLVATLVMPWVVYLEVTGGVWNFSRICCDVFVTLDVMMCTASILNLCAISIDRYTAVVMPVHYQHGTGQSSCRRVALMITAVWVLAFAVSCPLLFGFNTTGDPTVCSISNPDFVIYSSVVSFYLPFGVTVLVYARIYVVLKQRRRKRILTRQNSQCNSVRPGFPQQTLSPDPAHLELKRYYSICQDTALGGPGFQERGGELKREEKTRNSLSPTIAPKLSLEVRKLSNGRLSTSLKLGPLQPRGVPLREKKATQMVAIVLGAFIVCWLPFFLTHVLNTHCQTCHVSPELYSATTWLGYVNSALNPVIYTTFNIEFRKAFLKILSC
Sequence of Sodium-dependent dopamine transporter (Q01959 whole entry): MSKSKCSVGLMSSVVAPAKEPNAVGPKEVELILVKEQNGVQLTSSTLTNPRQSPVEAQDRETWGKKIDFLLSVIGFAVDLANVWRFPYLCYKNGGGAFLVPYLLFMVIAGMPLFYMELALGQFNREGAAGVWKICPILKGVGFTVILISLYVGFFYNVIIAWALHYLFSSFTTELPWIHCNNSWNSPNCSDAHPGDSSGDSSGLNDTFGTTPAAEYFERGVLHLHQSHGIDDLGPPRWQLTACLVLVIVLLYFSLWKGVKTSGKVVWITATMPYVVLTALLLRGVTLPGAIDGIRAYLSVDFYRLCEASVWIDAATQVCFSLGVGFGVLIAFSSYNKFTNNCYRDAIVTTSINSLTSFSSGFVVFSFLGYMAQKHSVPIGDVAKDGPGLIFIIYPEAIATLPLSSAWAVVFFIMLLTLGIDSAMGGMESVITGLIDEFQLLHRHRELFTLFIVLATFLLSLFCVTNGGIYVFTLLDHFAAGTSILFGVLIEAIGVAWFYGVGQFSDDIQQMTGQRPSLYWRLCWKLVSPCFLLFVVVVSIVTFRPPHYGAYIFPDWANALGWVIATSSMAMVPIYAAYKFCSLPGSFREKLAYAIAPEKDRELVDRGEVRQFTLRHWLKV

Compound: COc1cc2c(cc1OC)CN(CCCCn1cc(-c3ccc(F)cc3)c3ccccc31)CC2
- inhibition [1]: Active
- inhibition [2]: Active
- inhibition [3]: Active
- inhibition [4]: Active
- Ki [5]: 5000 nM
- Ki [6]: 295 nM
- Ki [7]: 1350 nM
- Ki [8]: > 10000 nM
- Ki [9]: 544 nM
- Ki [10]: 1270 nM
- inhibition [11]: inactive
- inhibition [12]: inactive
- inhibition [13]: inactive
- inhibition [14]: inactive
- inhibition [15]: inactive
- inhibition [16]: inactive
